# Env fusion inh: inhibitors of HIV Env-mediated cell fusion | 1.1% of 360,000 active | inhibition, % at 12.3 µM | HeLa-JRFL Env/CEM21 cell fusion, luciferase;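 active = mean replicate inhibition score of at least 50 and every replicate individually at or above 50; inconclusive = only one of the two criteria met; inactive = mean below 50 and not all replicates reaching 50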;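 also: 0% = plate neutral controls and 100% = maraviroc near 300 nM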
# N-glyco inh: N-linked glycosylation inhibition; D54 ERlucT glycosylation luciferase reporter, 24 h; percent of 100 nM tunicamycin response; reporter increase, % at 12.5 µM; 0.23% of 360,000 active; AID 588692;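 active = mean luciferase reporter signal, scaled so untreated is 0 and the glycosylation-blocking control 100, at or above a set limit in every replicate; inconclusive = mean reaches the limit but not every replicate does; inactive = mean below the limit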;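 also: luciferase carries N-glycosylation sites so blocking glycosylation raises the light; 0% = median of neutral control wells and 100% = median of 100 nM tunicamycin wells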
# Rtt109 Vps75: inhibitors of Candida albicans Rtt109/Vps75 histone acetyltransferase; purified Rtt109/Vps75, ThioGlo CoA-SH fluorescence, 4 h; inhibition, % at 34.9 µM; 0.16% of 330,000 active; AID 540336; Q5AAJ8;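 active = inhibition of at least 50% in every replicate; inconclusive = best replicate reaches 50% inhibition but some replicates fall short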
# Target sequence (Q5AAJ8 whole entry, looked up): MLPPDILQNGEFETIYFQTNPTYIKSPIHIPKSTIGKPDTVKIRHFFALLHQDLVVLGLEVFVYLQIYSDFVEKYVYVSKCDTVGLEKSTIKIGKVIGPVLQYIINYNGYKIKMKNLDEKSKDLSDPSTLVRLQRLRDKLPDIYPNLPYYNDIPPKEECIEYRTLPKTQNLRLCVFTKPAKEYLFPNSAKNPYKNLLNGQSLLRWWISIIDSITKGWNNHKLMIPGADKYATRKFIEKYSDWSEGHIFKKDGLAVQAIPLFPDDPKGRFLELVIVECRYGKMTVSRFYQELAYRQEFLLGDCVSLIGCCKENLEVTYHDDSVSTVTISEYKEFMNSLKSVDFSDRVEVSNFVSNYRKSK
# SR-BI HDL uptake: blocks mouse SR-BI lipid uptake from DiI-HDL. Q61009. 0.96% of 320,000 active. inhibition, % at 12.5 µM. ldlA[mSR-BI] CHO cells, DiI-HDL uptake fluorescence, 3 h;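 active = mean replicate inhibition of at least 70% and a set share of replicates each scoring 70 or more; inconclusive = meets just one of the two criteria; inactive = fails both criteria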;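 also: 0% = median of neutral control wells and 100% = median of positive control wells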
# PglD inh: PglD (C. jejuni) enzyme inhibition | purified PglD enzyme, DTNB colorimetric CoA detection | inhibition, % at 12.5 µM | 0.098% of 360,000 active; in the data active = inhibition above about 16%, passing the limit was not always enough; inconclusive = no clear call, values can overlap the other calls
# SR-BI uptake up: SR-BI HDL lipid transfer activation; 0.096% of 320,000 active; CHO ldlA[mSR-BI] cells, DiI-HDL uptake fluorescence, 3 h; 100 = double the neutral-control signal; activation, % at 12.5 µM;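 active = mean replicate activation of at least 60% and every replicate at or above 60%; inconclusive = mean or all-replicate condition met, but not both; inactive = mean below 60% and not all replicates reaching 60%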;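 also: 0% = median plate neutral-control signal and 100% = twice that signal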
#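 Material: SR-BI-overexpressing, LDLR-lacking CHO cells | Dosing: Single compound concentration, delivered by pin transfer | Probe or stimulus: Labelled HDL, 10 µg/mL | Signal: Bottom-read cell fluorescence after medium removal, ex 550/em 595 nm | Schedule: 3 h, 37 °C | Evaluation: HDL uptake via cellular fluorescence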
# * marks the source's active call; other numbers are inactive results; ? = inconclusive; nt = no result given; [ ] = another dose, or the depositor's remark. The list is not random: actives were taken first. Their share in the collection is about 1.9%.
SMILES,Env fusion inh,N-glyco inh,Rtt109 Vps75,SR-BI HDL uptake,PglD inh,SR-BI uptake up
O=C(NN=Cc1c(O)ccc2ccccc12)c1ccc2c(c1)OCO2,38,-7,14,124*,0,-124
CC(C)NC(=O)N[C@@H]1C=C[C@@H](CC(=O)O)O[C@H]1CO,-2[16.7 µM],nt,nt,nt,2,nt
Cc1ccc(-c2cc(C(=O)NCCCN3CCOCC3)no2)cc1,29,-4,nt,-3,-6,3
COc1ccc(C(=O)Nc2cc(C)nn2-c2nc3ccccc3[nH]2)c(OC)c1,-2,9,-4,75*,nt,-75
COc1ccc(/C=C/C(=O)NC(=S)NCCc2ccc(OC)c(OC)c2)cc1,nt,-3,-2,83*,-4,-83
Cc1ccc(C(=O)NCC(=O)NCC(c2ccco2)N2CCCCC2)cc1C (stereo not given),-32,-2,56*,-2,-1,2
COc1cc2c(cc1NC(=O)C1CCCO1)oc1ccccc12 (stereo not given),-221,-1,11,76*,-4,-76
O=C(O)CSC1CC(=O)N(c2ccc(Cl)cc2)C1=O (stereo not given),-95,0,0,-29,0,29
COCC(=O)Nc1ccc2c(c1)C(=O)N(C)[C@H]1CC[C@@H](CC(=O)NCCc3ccccc3)O[C@H]1CO2,8[16.7 µM],nt,nt,nt,0,nt
COc1ccc(S(=O)(=O)N2CCOCC2)cc1NC(=O)c1cc2c(s1)CCCC2,1,-7,-7,29,nt,-29
CCNC(=O)C[C@H]1CC[C@H]2[C@@H](COc3ccc(NC(=O)Nc4ccc(Cl)cc4)cc3C(=O)N2C)O1,8[16.7 µM],nt,nt,nt,2,nt
Cc1noc(NS(=O)(=O)c2ccc(N/C=C/C(=O)c3cccnc3)cc2)c1C,nt,0,73*,-2,-3,2
C[C@@H]1CCCCO[C@H](CN(C)Cc2ccccc2)[C@@H](C)CN([C@@H](C)CO)C(=O)c2cc(NC(=O)C3CCCCC3)ccc2O1,-16[16.7 µM],nt,nt,nt,-1,nt
O=C(NCC(=O)N(c1ccccc1)C(C(=O)NC1CCCCC1)c1cccnc1)c1cccs1 (stereo not given),56*,-1,-8,-15,2,15
Cc1cccc(C(O)C(O)c2cccc(C)n2)n1 (stereo not given),13,1,3,-36,2,36
COc1ccc(N2CCN(c3ncnc4scc(-c5ccc(F)cc5)c34)CC2)cc1,16,-6,2,23,-4,-23
COC(=O)[C@]1(C)N[C@H](CN(C)C(=O)Nc2ccc(Cl)cc2)[C@@H]2C(=O)N(Cc3ccccc3)C(=O)[C@@H]21,79*,1,-4,16,-1,-16
CC1CCN(CCCNC(=O)c2ccc3c(Cl)c4c(nc3c2)CCCC4)CC1,57*,-8,18,nt,nt,nt
C/C=C/c1cnc2c(c1)C(=O)N([C@H](C)CO)C[C@@H](C)[C@H](CN(C)Cc1ccccc1F)O2,-14[16.7 µM],nt,nt,nt,1,nt
Cc1cc(C2=NNC(=NC3CC3)SC2)c(C)n1-c1ccccc1F,56*,-20,5,-2,nt,2
O=C(CCNC(=O)c1ccc(Br)cc1)NNC(=O)COc1ccccc1F,73*,1,3,11,nt,-11
Cc1cc(C)nc(NC(=NCCc2c[nH]c3ccccc23)NC(=O)c2ccco2)n1,nt,-4,-3,71*,nt,-71
Cc1cccc2c(N=Nc3ccc(S(=O)(=O)Nc4ccc(Cl)cc4)cc3[N+](=O)[O-])c(O)[nH]c12,12,-1,1,97*,-4,-97
COc1ccc(-c2csc(NC(=S)NC(=O)/C=C/c3ccco3)n2)cc1OC,nt,8,4,76*,nt,-76
C=CC1CN(S(=O)(=O)c2ccc(Br)cc2)C(=O)N1c1ccc(Br)cc1 (stereo not given),7[16.7 µM],nt,nt,nt,1,nt
SMILES,Env fusion inh,N-glyco inh,Rtt109 Vps75,SR-BI HDL uptake,PglD inh,SR-BI uptake up
Cc1ccc2nc(Cl)c(C3CC(c4ccco4)=NN3C(=O)CCCC(=O)O)cc2c1 (stereo not given),12,1,0,nt,nt,nt
CO[C@H]1CN(C)C(=O)c2cc(NC(=O)Nc3ccccc3)ccc2OC[C@@H](C)N(C(=O)Nc2c(C)noc2C)C[C@H]1C,nt,nt,nt,nt,-3,nt
c1cc2c(cc1C1=NNC(=NC3CC3)SC1)OCCO2,65*,-24,1,3,nt,-3
C[C@@H]1CN([C@H](C)CO)C(=O)c2cc(NC(=O)Nc3ccc(C(F)(F)F)cc3)ccc2O[C@@H](C)CCCCO[C@H]1CN(C)Cc1ccc(C(F)(F)F)cc1,64*[16.7 µM],nt,nt,nt,1,nt
COC(=O)[C@@]1(C)[C@H]2C(=O)N(Cc3ccccc3)C(=O)[C@H]2[C@H]2CN=C(SCc3ccc(Cl)cc3)N21,79*,-1,0,0,2,0
COc1cc2c(cc1NC(=S)NC(=O)/C=C/c1ccc(OC)c(OC)c1)oc1ccccc12,-7,0,17,33,nt,-33
NC1(C(=O)O)CSSC1,-49,73*,0,-15,nt,15
CN(C)c1nc(OCCOC(=O)COc2ccc(Cl)cc2Cl)nc(N(C)C)n1,-73,1,-5,-14,-3,14
COc1ccc(NC(=O)N(C)C[C@@H]2Oc3c(NS(=O)(=O)c4ccc(Cl)cc4)cccc3C(=O)N([C@@H](C)CO)C[C@@H]2C)cc1,-17[16.7 µM],nt,nt,nt,1,nt
CC(C)NC(=O)N(C)C[C@H]1OCCCC[C@H](C)Oc2ccc(NS(=O)(=O)c3ccc(F)cc3)cc2C(=O)N([C@H](C)CO)C[C@H]1C,-59[16.7 µM],nt,nt,nt,1,nt
CCOC(=O)c1c(NC(=O)C2=C(C)NC(=S)NC2c2ccc(F)cc2F)sc(C)c1C (stereo not given),-5,-4,12,53,-8,-53
C[C@H]1CCCCO[C@@H](CN(C)Cc2ccccc2)[C@@H](C)CN([C@@H](C)CO)C(=O)c2cc(NC(=O)Nc3ccc(F)cc3)ccc2O1,70*[16.7 µM],nt,nt,nt,0,nt
Cc1noc(C)c1NC(=O)Nc1ccc2c(c1)C(=O)N([C@H](C)CO)C[C@H](C)[C@H](CN(C)C(=O)Nc1ccc(F)cc1)OCCCC[C@H](C)O2,-17[16.7 µM],nt,nt,nt,3,nt
Cc1cc(C)c(C#N)c(Nc2ccc(F)cc2)n1,-34,-1,-4,10,4,-10
COc1ccccc1-c1cc(NC=O)c2ncc(-c3cccc(C(C)=O)c3)n2c1,67*,?,nt,nt,-1,nt
CCOc1cc(/C=N/Nc2cccc(C(=O)O)c2)ccc1OC(=O)c1ccccc1,65*,-7,-3,15,nt,-15
C[C@@]12C(=O)OC(=O)[C@]1(C)C1CCC2O1,105*,23,0,89*,4,-89
COc1ccc2cc3c(N)nn(C(=O)c4cccc(F)c4)c3nc2c1,?,-9,7,nt,nt,nt
O=C(c1ccccc1F)N1CC[C@@H]2[C@@H](CO)Nc3ccc(C#Cc4ccccc4)cc3[C@@H]21,nt,nt,nt,nt,1,nt
C[C@@H]1CN([C@H](C)CO)C(=O)c2cccc(NS(C)(=O)=O)c2O[C@H]1CN(C)C(=O)Nc1cccc2ccccc12,6[16.7 µM],nt,nt,nt,5,nt
COCC1=C2[C@@H](CCc3ccccc3)OB(O)C[C@@H]2n2c(=O)n(-c3ccccc3)c(=O)n2C1,3[16.7 µM],nt,nt,nt,nt,nt
COc1ccc([N+](=O)[O-])cc1N/C(=N/S(=O)(=O)c1ccccc1)c1ccccc1,3,-2,14,73*,-3,-73

# Screening data from PubChem BioAssay.
